Test results as given in PMC5191920 (Biochimica et biophysica acta, 2016).
“Also recorded” adds a separate entry of the source. Ends that are not written are not given here.

Columns and labels:
[1] = DMPC vesicle clearance; assay type: physicochemical; settings: peptide 100 ng/ml, DMPC 1 mg/ml, PBS, 24 °C, 60 min, absorbance 432 nm
Procedure, shortened: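 Multilamellar DMPC vesicles (1 mg/ml) made by resuspending dried lipid in PBS and vortexing for 5 min. Peptide added to 100 ng/ml final. Absorbance at 432 nm read every 5 s for 60 min at 24 °C with fast shaking to prevent settling. Turbidity compared with a PBS-only control.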

[2] = Circular dichroism spectroscopy; assay type: physicochemical; settings: 37 °C; for helicity, with TFE: 20% trifluoroethanol
Procedure, shortened: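 Peptides at 0.2 mg/mL (final) in 10 mM phosphate buffer, with or without 20% trifluoroethanol, held at 37 °C. Far-UV spectra recorded from 190 to 240 nm on a spectropolarimeter. Ellipticity in mdeg converted to mean residue ellipticity (deg cm² dmol⁻¹).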

[3] = tested on: isolated human HDL; experiment: Isothermal titration calorimetry, binding to HDL; settings: isolated human HDL injected into peptide, PBS pH 7.4
Procedure, shortened: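 Human HDL isolated by ultracentrifugation. Lipoprotein titrated into cell holding peptide or buffer alone: one small initial injection, then 35 injections, 180 s apart, with heat monitored continuously. Thermograms integrated to binding isotherms.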

[4] = tested on: isolated human LDL; experiment: Isothermal titration calorimetry, binding to LDL; settings: for binding to LDL by ITC: isolated human LDL injected into peptide, PBS pH 7.4
Procedure, shortened: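 Human LDL and HDL isolated by ultracentrifugation. Lipoprotein titrated into a cell holding peptide or buffer alone: one initial injection, then 35 injections spaced 180 s apart. Heat monitored throughout and thermograms integrated to isotherms.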

[5] = DMP cross-linking, SDS-PAGE; assay type: physicochemical; settings: PBS, DMP:peptide 30:1, 2 h room temperature
Procedure, shortened: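 Homo-bifunctional amine-reactive crosslinker dimethylpimelimidate reacted with peptide at 30:1 molar ratio (crosslinker:peptide) in PBS for 2 h at room temperature. Quenched with 1 M Tris. Products resolved by SDS-PAGE under reducing conditions and stained with Coomassie blue to visualise oligomeric species.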

[6] = molecular target: human ABCA1 (Homo sapiens, UniProt O95477); experiment: Cholesterol efflux, ABCA1 transfected BHK cells; assay type: cell-based; settings: ABCA1 expressing BHK cells, 18 h
Procedure, shortened: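 BHK cells stably expressing human ABCA1 labelled 18 h with [3H]cholesterol in DMEM plus 10% fetal calf serum. Cells were washed, then switched to serum-free DMEM with 0.1 mg/ml fatty acid-free BSA. Peptide over a concentration range, or PBS, added for 18 h. Media filtered, cells lysed in 0.1% SDS/0.1 N NaOH, both counted by liquid scintillation. Efflux = media counts/(media + cell counts) × 100.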

[7] = tested on: lipoproteins in human plasma; experiment: Exchangeability of LDL-bound peptide among lipoproteins; settings: FITC labeled B38 on isolated LDL, then human plasma 1 h at 37 °C, FPLC
Procedure, shortened: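 FITC-labelled peptide co-incubated with isolated human LDL for 1 h at 37 °C. LDL repurified by FPLC to remove unbound peptide, and LDL fractions pooled and concentrated. Peptide-loaded LDL then incubated with PBS or human plasma for 1 h at 37 °C. Transfer of fluorescent peptide to other lipoprotein classes measured.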

[8] = tested on: apoB containing lipoproteins in human plasma; assay type: binding; settings: FPLC separation, VLDL plus LDL
Procedure, shortened: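 FITC-labelled peptide incubated with human plasma for 1 h at 37 °C. Separated on two Superose 6 columns in series in Tris buffer (10 mM Tris, 150 mM NaCl, 0.5 mM EDTA, 0.01% azide) at 0.5 mL/min, collecting 0.5 mL fractions. Enzymatic phospholipid assay located VLDL, LDL and HDL. Fluorescence read at ex 485 / em 535 nm. Each peak expressed as percent of total fluorescence.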

[9] = tested on: human red blood cells; experiment: Red blood cell lysis assay; assay type: cell-based; settings: human RBCs, 0 – 100 µM, 2 h room temperature, 1% Triton X-100 = 100% lysis
Procedure, shortened: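 Human erythrocytes washed 5 times in PBS with 5% glucose, pH 7.4. Incubated with peptide at 0–100 µM for 2 h at room temperature, then pelleted at 1000×g for 5 min. Supernatant absorbance read at 450 nm. 1% Triton X-100 served as the 100% lysis reference.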

[10] = tested on: BHK cells; experiment: Visual cytotoxicity during cholesterol efflux experiments; assay type: cell-based; settings: during the cholesterol efflux experiments
[11] = tested on: cells; settings: ref [48]; cited from earlier work
[12] = 0.2 mg/mL peptide, 10 mM phosphate buffer

Sequence of human ABCA1 (O95477 whole entry): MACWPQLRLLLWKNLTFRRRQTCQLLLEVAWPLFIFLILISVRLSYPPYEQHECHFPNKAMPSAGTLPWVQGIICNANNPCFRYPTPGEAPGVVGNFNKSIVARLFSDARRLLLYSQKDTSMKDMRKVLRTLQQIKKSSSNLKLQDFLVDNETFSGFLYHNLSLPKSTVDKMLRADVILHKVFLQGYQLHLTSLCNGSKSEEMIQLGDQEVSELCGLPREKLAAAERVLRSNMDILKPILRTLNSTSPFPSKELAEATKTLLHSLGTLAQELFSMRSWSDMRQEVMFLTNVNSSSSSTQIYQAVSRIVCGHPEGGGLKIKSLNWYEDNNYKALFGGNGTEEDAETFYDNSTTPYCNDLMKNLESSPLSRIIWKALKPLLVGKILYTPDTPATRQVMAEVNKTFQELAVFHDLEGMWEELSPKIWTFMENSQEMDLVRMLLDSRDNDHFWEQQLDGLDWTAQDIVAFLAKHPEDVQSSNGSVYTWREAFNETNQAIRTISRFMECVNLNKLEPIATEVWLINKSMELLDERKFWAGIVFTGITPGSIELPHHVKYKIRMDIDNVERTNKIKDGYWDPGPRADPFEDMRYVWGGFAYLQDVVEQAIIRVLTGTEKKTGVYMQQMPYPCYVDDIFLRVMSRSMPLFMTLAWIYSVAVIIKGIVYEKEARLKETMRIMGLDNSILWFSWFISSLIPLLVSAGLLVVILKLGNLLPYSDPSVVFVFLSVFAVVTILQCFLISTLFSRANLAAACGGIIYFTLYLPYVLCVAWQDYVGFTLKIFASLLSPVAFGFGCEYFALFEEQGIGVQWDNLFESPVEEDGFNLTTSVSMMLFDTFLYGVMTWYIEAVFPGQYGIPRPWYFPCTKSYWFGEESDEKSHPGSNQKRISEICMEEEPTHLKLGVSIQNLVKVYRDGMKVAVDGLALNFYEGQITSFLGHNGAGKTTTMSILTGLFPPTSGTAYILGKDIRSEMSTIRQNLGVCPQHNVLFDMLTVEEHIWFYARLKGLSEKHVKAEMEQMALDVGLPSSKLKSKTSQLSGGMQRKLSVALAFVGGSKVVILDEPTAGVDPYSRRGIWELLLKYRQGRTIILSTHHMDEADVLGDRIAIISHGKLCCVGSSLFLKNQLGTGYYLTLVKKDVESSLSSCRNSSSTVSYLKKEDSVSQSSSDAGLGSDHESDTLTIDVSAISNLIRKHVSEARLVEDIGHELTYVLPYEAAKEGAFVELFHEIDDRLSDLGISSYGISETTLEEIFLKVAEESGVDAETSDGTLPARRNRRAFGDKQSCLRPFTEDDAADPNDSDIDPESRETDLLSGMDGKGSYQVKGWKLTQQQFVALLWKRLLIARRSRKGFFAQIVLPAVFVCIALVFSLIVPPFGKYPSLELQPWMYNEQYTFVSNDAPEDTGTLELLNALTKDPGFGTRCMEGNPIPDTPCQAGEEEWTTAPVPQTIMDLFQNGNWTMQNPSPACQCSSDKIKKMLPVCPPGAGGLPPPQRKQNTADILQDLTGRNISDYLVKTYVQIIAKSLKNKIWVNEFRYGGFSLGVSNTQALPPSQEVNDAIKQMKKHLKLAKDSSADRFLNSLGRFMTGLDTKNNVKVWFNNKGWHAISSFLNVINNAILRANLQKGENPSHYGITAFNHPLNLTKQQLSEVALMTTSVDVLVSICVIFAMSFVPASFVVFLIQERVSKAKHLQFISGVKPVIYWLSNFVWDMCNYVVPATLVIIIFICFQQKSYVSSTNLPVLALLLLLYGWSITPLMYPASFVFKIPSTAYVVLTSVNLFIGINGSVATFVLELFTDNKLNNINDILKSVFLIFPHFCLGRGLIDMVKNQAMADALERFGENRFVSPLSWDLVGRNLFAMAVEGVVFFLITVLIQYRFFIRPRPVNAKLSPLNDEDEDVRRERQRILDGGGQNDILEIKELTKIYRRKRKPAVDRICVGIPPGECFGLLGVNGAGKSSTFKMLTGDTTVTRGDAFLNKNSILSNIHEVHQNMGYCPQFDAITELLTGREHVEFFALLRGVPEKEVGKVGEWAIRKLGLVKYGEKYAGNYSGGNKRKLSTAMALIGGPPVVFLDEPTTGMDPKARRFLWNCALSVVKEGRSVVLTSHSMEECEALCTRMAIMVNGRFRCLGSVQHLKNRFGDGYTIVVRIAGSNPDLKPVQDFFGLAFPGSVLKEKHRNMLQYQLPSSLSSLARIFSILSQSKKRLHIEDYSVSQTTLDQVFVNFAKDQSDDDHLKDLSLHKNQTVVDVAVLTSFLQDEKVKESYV

**Q.** For “DWLKAFYDKVAEKLKEAFPDWAKAAYDKAAEKAKEAA [5A, reference compound]”, which “solubilization / clearance of DMPC vesicles” value [1] is on record?
**A.** rapidly cleared the solution

**Q.** What does the source list for EKLKAKLKEGGEKLKAKLKE [FLANK]?
**A.** helicity, with TFE [2, 12]: 38%; secondary structure by CD, aqueous solution ([2]; 10 mM phosphate buffer, no TFE): random coil structure; binding to HDL by ITC [3]: did not appear to bind strongly to either lipoprotein; solubilization / clearance of DMPC vesicles [1]: did not solubilize DMPC vesicles; binding to LDL by ITC [4]: did not appear to bind strongly to either lipoprotein; oligomeric forms in aqueous solution [5]: only found as monomer and dimer in aqueous solution; cholesterol efflux, ABCA1 cells [6]: ineffective in promoting cholesterol efflux

**Q.** With “EKLKAKLKEGGGLSDEAVTSLLPQLIEVSSPGGEKLKAKLKE [B07]” as the substance, how does the “helicity, with TFE” value [2, 12] read?
**A.** 40%

**Q.** What about the “secondary structure by CD, aqueous solution” value ([2]; 10 mM phosphate buffer, no TFE) of the same substance?
**A.** random coil structure

**Q.** For “EKLKAKLKEGGKATLELSPWQMSALVQVHASQPSSFHDFPDLGGEKLKAKLKE [B61]”, which “helicity, with TFE” value [2, 12] is on record?
**A.** 60%

**Q.** And the “secondary structure by CD, aqueous solution” value ([2]; 10 mM phosphate buffer, no TFE)?
**A.** random coil structure

**Q.** Which results are given for “EKLKAKLKEGGLNIKRGIISALLVPPETEEAGGEKLKAKLKE [B04]”?
**A.** helicity, with TFE [2, 12]: 43%; secondary structure by CD, aqueous solution ([2]; 10 mM phosphate buffer, no TFE): random coil structure

**Q.** With “EKLKAKLKEGGQELQRYLSLVGQVYSTLVTYISDWWTLGGEKLKAKLKE [B38]” as the substance, how does the “helicity, with TFE” value [2, 12] read?
**A.** 59%

**Q.** And the “helicity, aqueous solution” value ([2]; 0.2 mg/mL peptide, 10 mM phosphate buffer, no TFE)?
**A.** 40.1%

**Q.** And the “secondary structure by CD, aqueous solution” value ([2]; 10 mM phosphate buffer, no TFE)?
**A.** α-helical secondary structure; also recorded: formed an α-helix in aqueous buffer

**Q.** And the “helicity, with POPC vesicles” value ([2]; POPC vesicles added (also printed POPS))?
**A.** 42.4%

**Q.** What about the “secondary structure by CD, with POPC vesicles” value ([2]; POPC vesicles added) of the same substance?
**A.** slight increase in helicity

**Q.** And the exchangeability between lipoproteins [7]?
**A.** could exchange between lipoproteins; also recorded: exchangeable between lipoproteins

**Q.** And the “percent of peptide bound to apoB containing lipoproteins” value [8]?
**A.** 17%

**Q.** And the “concentration above which a small amount of red cell lysis occurs” value [9]?
**A.** above 30 uM

**Q.** What about the “binding to HDL by ITC” value [3] of the same substance?
**A.** high affinity binding to both isolated HDL and LDL; also recorded: found to bind to high density lipoprotein (HDL) but with lower affinity than LDL

**Q.** And the “solubilization / clearance of DMPC vesicles” value [1]?
**A.** rapidly cleared the solution; also recorded: does not clear DMPC vesicles as rapidly

**Q.** And the “total binding energy for LDL relative to HDL” value ([4]; ITC, isolated human LDL vs. HDL)?
**A.** 2.7 times

**Q.** What about the “lipoprotein binding of synthesized HCD peptides” value ([4]; ITC, lipoprotein class not specified) of the same substance?
**A.** showed significant lipoprotein binding capacity

**Q.** And the “shape of ITC thermal energy curve” value ([4]; binding to lipoprotein particles)?
**A.** U-shaped curve

**Q.** What about the “binding to LDL by ITC” value [4] of the same substance?
**A.** high affinity binding to both isolated HDL and LDL; also recorded: only peptide with significant binding affinity for LDL

**Q.** And the “binding energy in buffer control” value ([4]; peptide in buffer control (no LDL))?
**A.** lack of significant binding energy

**Q.** And the “oligomeric forms in aqueous solution” value [5]?
**A.** presence of B38 oligomers in aqueous solution

**Q.** What about the “visual evidence of cytotoxicity” value [10] of the same substance?
**A.** no visual evidence of cytotoxicity was observed

**Q.** What about the “cholesterol efflux, ABCA1 cells” value [6] of the same substance?
**A.** capable of ABCA1-dependent cholesterol efflux from cells; also recorded: promotes ABCA1 specific cholesterol efflux

**Q.** Which “cholesterol efflux from cells” value [11] does the source give for “apoB: large amphipathic protein, structural scaffold of several classes of lipoproteins” here?
**A.** does not promote cholesterol efflux from cells
